Experimental findings from ChEMBL document CHEMBL1138222, “9-Benzylidene-naphtho[2,3-b]thiophen-4-ones as novel antimicrotubule agents-synthesis, antiproliferative activity, and inhibition of tubulin polymerization” (J Med Chem, 2006) are described below.

Structures are written as SMILES. Some results are limits rather than exact numbers.

In one test the test system is K562. Put plainly: Antiproliferative activity against human K562 cell line. Format: functional, cell-based.
In a further test the target is Tubulin (Sus scrofa, UniProt P02554+P02550). Briefly: Inhibition of tubulin polymerization in porcine brain.
In test [1] the test system is P388. Briefly: Antiproliferative activity against P388 ADR cells by XTT assay after 48 hrs. Format: functional, cell-based. The following applies: Mus musculus, P388, 48 h. The procedure, abridged: (§1)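 Tumour cell lines were seeded at 1 × 10^3 to 8 × 10^4 cells/well for logarithmic growth and exposed to a concentration series for 48 h. Proliferation was read as cellular metabolic activity by XTT. IC50 came from dose-response curves by nonlinear regression, with at least two replicates.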
On the technique in general: Tetrazolium assays rely on reduction of a dye to a coloured formazan, in cell work by metabolically active cells.

A further test in a line: cells. The settings on record: Rattus norvegicus, LT12, 48 h.
In another test the test system is MDR. Put plainly: Antiproliferative activity against LT12 MDR cells by XTT assay after 48 hrs. It counts as functional, cell-based. The settings on record: Rattus norvegicus. The method, boiled down: as §1
A further test relates to L1210. Put plainly: Antiproliferative activity against L1210 VCR cells by XTT assay after 48 hrs. Format: functional, cell-based. The following applies: Mus musculus, L1210, 48 h. The method, boiled down: as §1
The subject of test [2] is P388. Put plainly: Antiproliferative activity against P388 cells by XTT assay after 48 hrs. It counts as functional, cell-based. The following applies: Mus musculus, P388, 48 h. The procedure, abridged: as §1
A short description of test [3]: Antiproliferative activity against KB/HeLa cells by XTT assay after 48 hrs. Format: functional, cell-based. The following applies: Homo sapiens. The procedure, abridged:
as §1

For test [4], the system named is RKO. Put plainly: Antiproliferative activity against RKO cells with ectopic-induced p27kip1-expression by XTT assay after 48 hrs. Format: functional, cell-based. The following applies: Homo sapiens. The method, boiled down:
(§2)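 RKO colon adenocarcinoma cells carry an ecdysone-inducible p27kip1 vector. On day 1 they were plated with 3 µM ponasterone A (induced, 2 × 10^4 cells/well) or without it (not induced, 6 × 10^3 cells/well) and held 24 h at 37 °C. Compound or DMSO control was then added for 48 h at 37 °C, followed by a standard XTT read-out.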

The test system of test [5] is RKO. Put plainly: Antiproliferative activity against RKO cells by XTT assay after 48 hrs. The following applies: Homo sapiens. Format: functional, cell-based. The procedure, abridged: as §2
The test system of a further test is NCI-H460. Put plainly: Antiproliferative activity against NCI-H460 cells by XTT assay after 48 hrs. It counts as functional, cell-based. The following applies: Homo sapiens, NCI-H460, 48 h. The procedure, abridged: as §1
Another test deals with SK-OV-3. Put plainly: Antiproliferative activity against SKOV3 cells by XTT assay after 48 hrs. Format: functional, cell-based. The following applies: Homo sapiens, SK-OV-3, 48 h. The method, boiled down: as §1
A further test relates to SF-268. Put plainly: Antiproliferative activity against SF268 cells by XTT assay after 48 hrs. Format: functional, cell-based. The settings on record: Homo sapiens, SF-268, 48 h. The method, boiled down:
as §1

Turning to `COc1ccc(C(=O)Oc2c3ccccc3cc3sccc23)cc1`, the IC50 (commonly the concentration needed to halve the response being measured) in the test with K562 was > 90000 nM; against Tubulin it was > 10000 nM.
For `O=C1c2ccccc2/C(=C/c2c[nH]c3ccccc23)c2sccc21`, the IC50 is 720 nM with K562 and 2800 nM on Tubulin.
In the test with K562, `Cn1cc(/C=C2/c3ccccc3C(=O)c3ccsc32)c2ccccc21` returned an IC50 of 250 nM.
Regarding `O=C1c2ccccc2/C(=C/c2ccc([N+](=O)[O-])cc2)c2sccc21`, the IC50 in the test with K562 is 720 nM; on Tubulin, > 10000 nM.
`COc1ccc2[nH]cc(/C=C3/c4ccccc4C(=O)c4ccsc43)c2c1` returned an IC50 with K562 of 240 nM.
For `O=C1c2ccccc2/C(=C/c2ccc(O)cc2)c2sccc21`, half-maximal inhibition with K562 (IC50) required 810 nM. Against the preceding molecule, the IC50 is about 3.4-fold higher.
In the case of `CC[C@]1(O)C[C@@H]2CN(CCc3c([nH]c4ccccc34)[C@@](C(=O)OC)(c3cc4c(cc3OC)N(C)[C@H]3[C@@](O)(C(N)=O)[C@H](O)[C@]5(CC)C=CCN6CC[C@]43[C@@H]65)C2)C1` [VINDESINE], the IC50 with P388 [1] is 1100 nM; in the test “cells”, 1 nM; in the test with MDR it was 260 nM; with L1210, > 5000 nM; in the test with P388 [2], 10 nM.
As for `COc1ccc(/C=C2/c3ccccc3C(=O)c3ccsc32)cc1OC`, in the test on K562, the IC50 stood at 320 nM.
For `COc1ccc(CCOc2c3ccccc3cc3sccc23)cc1`, the IC50 in the test with K562 was 5300 nM; against Tubulin, > 10000 nM.
As to `COc1ccc(COc2c3ccccc3cc3sccc23)cc1`, the IC50 in test [3] was 470 nM; in the test on K562 it was 250 nM; with RKO [4] it was > 9000 nM; with RKO [5], 280 nM; against Tubulin it was 1520 nM; in the test on NCI-H460 it was 980 nM. Besides, the IC50 with SK-OV-3 was 270 nM; in the test on SF-268 it was 430 nM.
Turning to `O=C1c2ccccc2/C(=C/c2ccccc2)c2sccc21`, the IC50 with K562 was 330 nM; at Tubulin, 6200 nM.
In the test with K562, `O=C1c2ccccc2/C(=C/c2cc(Cl)cc(Cl)c2)c2sccc21` yielded an IC50 of 420 nM. This counts as sub-micromolar.
On to `COc1cc(COc2c3ccccc3cc3sccc23)cc(OC)c1OC`, for which the IC50 is 8950 nM in the test with K562 and > 10000 nM against Tubulin.
On to `COc1cc(/C=C2/c3ccccc3C(=O)c3ccsc32)ccc1O`, for which the IC50 was determined as 100 nM with K562 and 880 nM against Tubulin.
Consider `COc1ccc(COc2c3ccccc3cc3sccc23)cc1OC`, for which the results for the IC50 in the test on K562 and against Tubulin were 900 nM and 3980 nM, respectively.
